Square brackets hold non-standard residues; d marks the D form. Peptide text beside a SMILES is read from it. Sar = CNCC(=O)O
Experiments:
[1] = target: Angiotensin II receptor (Rattus norvegicus) (UniProt P29089+P25095+P35351); assay: Intrinsic myotropic activity at angiotensin 2 receptor in Sprague-Dawley rat uterus relative to [Ile5]angiotensin 2
Procedure, shortened: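 Isolated uterus from diethylstilbestrol-primed female Sprague-Dawley rats (150-250 g), challenged every 12 min. Activity expressed relative to [Ile5]angiotensin II (MRC Research Standard A, 70/302). Mean ± SEM, with the number of experiments given.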

[2] = target: T1, Angiotensin II receptor (Rattus norvegicus, UniProt P29089+P25095+P35351); assay: Antagonist activity at angiotensin 2 receptor in Sprague-Dawley rat uterus assessed as reduction of angiotensin 2-induced response pretreated for 2 mins followed by angiotensin 2 challenge for every 12 mins
T1 sequence (P29089 whole entry): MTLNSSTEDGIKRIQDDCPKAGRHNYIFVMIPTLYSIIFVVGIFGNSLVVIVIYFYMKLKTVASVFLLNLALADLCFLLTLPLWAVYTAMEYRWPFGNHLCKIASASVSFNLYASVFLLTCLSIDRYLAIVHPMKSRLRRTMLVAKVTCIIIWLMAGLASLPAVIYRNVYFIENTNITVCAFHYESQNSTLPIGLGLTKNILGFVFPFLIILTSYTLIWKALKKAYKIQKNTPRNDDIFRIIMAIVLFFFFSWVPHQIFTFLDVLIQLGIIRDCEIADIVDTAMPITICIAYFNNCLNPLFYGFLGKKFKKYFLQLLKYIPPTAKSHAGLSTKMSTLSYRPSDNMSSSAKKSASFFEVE
T1 sequence (P25095 whole entry): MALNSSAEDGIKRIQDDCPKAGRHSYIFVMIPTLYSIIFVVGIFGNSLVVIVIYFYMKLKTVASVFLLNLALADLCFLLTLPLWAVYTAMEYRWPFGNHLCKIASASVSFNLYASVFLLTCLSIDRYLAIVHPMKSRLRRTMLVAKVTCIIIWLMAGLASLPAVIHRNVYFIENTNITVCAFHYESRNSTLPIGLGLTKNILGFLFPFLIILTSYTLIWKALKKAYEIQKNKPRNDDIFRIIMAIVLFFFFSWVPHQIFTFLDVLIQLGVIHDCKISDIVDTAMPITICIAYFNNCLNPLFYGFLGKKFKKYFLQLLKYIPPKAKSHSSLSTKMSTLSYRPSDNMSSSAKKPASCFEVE
T1 sequence (P35351 whole entry): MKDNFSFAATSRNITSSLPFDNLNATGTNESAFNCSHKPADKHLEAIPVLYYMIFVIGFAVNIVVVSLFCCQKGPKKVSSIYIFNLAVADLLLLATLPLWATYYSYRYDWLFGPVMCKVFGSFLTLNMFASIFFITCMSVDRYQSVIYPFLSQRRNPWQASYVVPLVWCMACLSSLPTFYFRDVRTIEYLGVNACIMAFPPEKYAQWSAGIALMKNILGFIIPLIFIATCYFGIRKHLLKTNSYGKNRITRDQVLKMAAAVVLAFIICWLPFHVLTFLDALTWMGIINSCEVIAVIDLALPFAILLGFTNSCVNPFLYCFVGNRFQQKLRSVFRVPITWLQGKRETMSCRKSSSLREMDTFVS

[3] = test system: Rattus norvegicus; assay: Pressor activity in anesthetized vagotomized-ganglionic blocked rat model administered as bolus injection relative to [Ile5]angiotensin 2; assay type: functional
Procedure, shortened: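 Anesthetized, vagotomized rats. Ganglion block with mecamylamine hydrochloride, 0.3 mg/100 g subcutaneous in 10% polyvinylpyrrolidone. Analogues given as bolus injections in a 2+2 assay against angiotensin II standard (MRC Research Standard A, 70/302). Mean ± SEM, with the number of experiments given.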

Intrinsic activity [1] [%] | pA2 [2] | SMILES | Activity [3] [%]
< 0.1 | 8.1 | CC[C@H](C)[C@H](NC(=O)CN(C)C(=O)[C@H](Cc1cnc[nH]1)NC(=O)[C@@H](NC(=O)[C@H](Cc1ccc(O)cc1)NC(=O)[C@@H](NC(=O)[C@H](CCCNC(=N)N)NC(=O)CNC)C(C)C)[C@@H](C)CC)C(=O)O | 0.7
< 0.1 | 7 | CC[C@H](C)[C@H](NC(=O)[C@H](Cc1ccc(O)cc1)NC(=O)[C@@H](NC(=O)[C@H](CCCNC(=N)N)NC(=O)CNC)C(C)C)C(=O)N[C@@H](Cc1cnc[nH]1)C(=O)N(C)CC(=O)N[C@@H](C)C(=O)O (H-[Sar]RVYIH[Sar]A-OH) | 0.06
< 0.1 | 7.7 | CC[C@H](C)[C@H](NC(=O)[C@H](Cc1ccc(O)cc1)NC(=O)[C@@H](NC(=O)[C@H](CCCNC(=N)N)NC(=O)CNC)C(C)C)C(=O)N[C@@H](Cc1cnc[nH]1)C(=O)N(C)CC(=O)N[C@@H](CCSC)C(=O)O (H-[Sar]RVYIH[Sar]M-OH) | 0.82

The remaining lines, values behind:

SMILES | Intrinsic activity [1] [%] | pA2 [2] | Activity [3] [%]
CCC(C)C(NC(=O)CN(C)C(=O)[C@H](Cc1cnc[nH]1)NC(=O)[C@@H](NC(=O)[C@H](Cc1ccc(O)cc1)NC(=O)[C@@H](NC(=O)[C@H](CCCNC(=N)N)NC(=O)CNC)C(C)C)[C@@H](C)CC)C(=O)O (mixture of isomers) | 0.7 | 8.4 | 12.5
CC[C@H](C)[C@H](NC(=O)[C@@H]1CCCN1C(=O)[C@H](Cc1c[nH]cn1)NC(=O)[C@@H](NC(=O)[C@H](Cc1ccc(O)cc1)NC(=O)[C@@H](NC(=O)[C@H](CCCN=C(N)N)NC(=O)CNC)C(C)C)[C@@H](C)CC)C(=O)O | < 0.1 | – | 1.1
CC[C@H](C)[C@H](NC(=O)[C@H](Cc1ccc(O)cc1)NC(=O)[C@@H](NC(=O)[C@H](CCCNC(=N)N)NC(=O)CNC)C(C)C)C(=O)N[C@@H](Cc1cnc[nH]1)C(=O)N(C)CC(=O)N[C@@H](Cc1ccccc1)C(=O)O (H-[Sar]RVYIH[Sar]F-OH) | 22 | – | 17
CC[C@H](C)[C@H](NC(=O)[C@H](Cc1ccc(O)cc1)NC(=O)[C@@H](NC(=O)[C@H](CCCNC(=N)N)NC(=O)CNC)C(C)C)C(=O)N[C@@H](Cc1cnc[nH]1)C(=O)N(C)CC(=O)N[C@@H](CC(C)C)C(=O)O (H-[Sar]RVYIH[Sar]L-OH) | < 0.1 | 7.4 | 0.21
CC[C@H](C)[C@H](NC(=O)[C@H](Cc1ccc(O)cc1)NC(=O)[C@@H](NC(=O)[C@H](CCCNC(=N)N)NC(=O)CNC)C(C)C)C(=O)N[C@@H](Cc1cnc[nH]1)C(=O)N(C)CC(=O)N[C@H](C(=O)O)[C@@H](C)OC (H-[Sar]RVYIH[Sar]T(Me)-OH) | < 0.1 | 7.4 | 0.13

From ChEMBL document CHEMBL3244222, “Synthesis of angiotensin II antagonists containing sarcosine in position 7” (J Med Chem, 1979)
